The values below come from ChEMBL document CHEMBL1154962, “Novel 6-N-arylcarboxamidopyrazolo[4,3-d]pyrimidin-7-one derivatives as potential anti-cancer agents” (2010).

The term inhibition denotes the drop in the measured response relative to a control, in per cent. In general, GI50 refers to the concentration that inhibits growth by half. A high value points to less potent growth inhibition.

Common to all, as to assay type: functional
Assay [1] concerns HT-29. The assay can be described thus: Cytotoxicity against human HT-29 cells at 100 uM after 2 days by sulforhodamine B assay. To be noted: HT-29, 48 h. The procedure, abridged:
(§1)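 Five human cancer lines (HT-29, DU-145, A-549, SK-MEL-2, SK-OV-3) seeded at 3–7 × 10³ cells/well; compounds at 100 µM added in duplicate; 37 °C, 5% CO₂, two days. Fixed with formalin, SRB stained, washed with 1% acetic acid, dye solubilized in 10 mM unbuffered Tris base; OD at 520 nm. Read-out is % inhibition.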
On the technique in general: Sulforhodamine B stains cellular protein and so reports cell mass.

Assay [2] concerns HT-29. The assay can be described thus: Growth inhibition of human HT-29 cells after 2 days by MTT assay. To be noted: HT-29, 48 h. The essentials:
(§2)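 HT-29 and DU-145 cells seeded at 5 × 10⁴ cells/mL; serial concentrations added in duplicate; 37 °C, 5% CO₂, two days. MTT dye (Cell Titer96) for up to 4 h at 37 °C, then solubilization/stop mix overnight at room temperature; OD at 570 nm. GI₅₀ = concentration giving 50% growth inhibition; mean ± SEM of three or more experiments; doxorubicin as internal standard.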
Background: Formazan colour is commonly taken as a measure of viable cells.

Assay [3] deals with DU-145. The assay can be described thus: Growth inhibition of human DU145 cells after 2 days by MTT assay. The following applies: DU-145, 48 h. The procedure, abridged: as §2
Assay [4] has as its system DU-145. In words: Cytotoxicity against human DU145 cells at 100 uM after 2 days by sulforhodamine B assay. To be noted: DU-145, 48 h. The essentials: as §1
For the next assay, the system named is SK-OV-3. The assay can be described thus: Cytotoxicity against human SKOV3 cells at 100 uM after 2 days by sulforhodamine B assay. To be noted: SK-OV-3, 48 h. The essentials:
as §1

The next assay has as its system SK-MEL-2. In words: Cytotoxicity against human SK-MEL-2 cells at 100 uM after 2 days by sulforhodamine B assay. The following applies: SK-MEL-2, 48 h. The essentials: as §1
The next assay relates to A549. The assay can be described thus: Cytotoxicity against human A549 cells at 100 uM after 2 days by sulforhodamine B assay. The following applies: A549, 48 h. The procedure, abridged: as §1

On to `COc1cccc2c1C(=O)c1c(O)c3c(c(O)c1C2=O)C[C@@](O)(C(=O)CO)C[C@@H]3O[C@H]1C[C@H](N)[C@H](O)[C@H](C)O1` [DOXORUBICIN], for which the inhibition at 100 µM in the assay on HT-29 [1] worked out at 60.9%; in the assay with DU-145 [4] it was 62.8%. Moreover, the figures for the GI50 with HT-29 [2] and in the assay on DU-145 [3] were 0.85 µM and 0.35 µM, respectively.

`COc1cccc(-c2nc3c(-c4ccc(Cl)cc4)n[nH]c3c(=O)n2NC(=O)c2ccccc2)c1`: the inhibition at 100 µM was determined as 87.3% with HT-29 [1]; 81.7% in the assay with SK-OV-3; 84.9% in the assay with SK-MEL-2; 81.8% in the assay with A549; 94.1% in the assay on DU-145 [4]. In addition, the GI50 was found to be 20.4 µM in the assay on HT-29 [2] and 17.9 µM with DU-145 [3].

Turning to `O=C(Nn1c(-c2ccccc2)nc2c(-c3ccc(Cl)cc3)n[nH]c2c1=O)c1ccccc1`, the inhibition at 100 µM in the assay with HT-29 [1] came out at 92%; in the assay with DU-145 [4], 90.2%. The GI50 with HT-29 [2] was determined as 20.6 µM; in the assay on DU-145 [3], 20.1 µM.

In the case of `O=C(Nn1c(-c2cccc([N+](=O)[O-])c2)nc2c(-c3ccc(F)cc3)n[nH]c2c1=O)c1ccccc1`, the inhibition at 100 µM in the assay with HT-29 [1] stood at 92%; in the assay on SK-OV-3, 77.7%; in the assay on SK-MEL-2 it was 88.5%; with A549 it was 80.7%; in the assay with DU-145 [4], 90.8%.

For the molecule `CC(C)(C)c1ccc(C(=O)Nn2c(CC3CCCCC3)nc3c(-c4ccc(Cl)cc4)n[nH]c3c2=O)cc1`, the results for the inhibition at 100 µM in the assay on HT-29 [1] and in the assay on DU-145 [4] were 72.3% and 65.2%, respectively. Further, the results for the GI50 in the assay with HT-29 [2] and in the assay with DU-145 [3] were 1.06 µM and more than 100 µM, respectively.

For the molecule `O=C(Nn1c(CCc2ccccc2)nc2c(-c3ccc(Cl)cc3)n[nH]c2c1=O)c1ccccc1`, the inhibition at 100 µM worked out at 86.5% in the assay with HT-29 [1] and 85.6% in the assay on DU-145 [4]. Also, the GI50 is 23.4 µM in the assay on HT-29 [2] and 86.7 µM with DU-145 [3].

On to `O=C(Nn1c(-c2cccc([N+](=O)[O-])c2)nc2c(-c3ccc(F)cc3)n[nH]c2c1=O)c1cccnc1`, for which the inhibition at 100 µM in the assay with HT-29 [1] worked out at 24.7%; with SK-OV-3, 19.3%; with SK-MEL-2, 24.5%; in the assay on A549, 28.8%; in the assay on DU-145 [4], 24.9%.

With `CC(C)(C)c1ccc(C(=O)Nn2c(CCC3CCCC3)nc3c(-c4ccc(Cl)cc4)n[nH]c3c2=O)cc1`, the inhibition at 100 µM in the assay with HT-29 [1] is 76.8%; with DU-145 [4] it was 64.2%. Besides, the GI50 stood at 20.6 µM with HT-29 [2] and 21.5 µM in the assay with DU-145 [3].

In the case of `COc1cccc(-c2nc3c(-c4ccc(C5CCNCC5)cc4)n[nH]c3c(=O)n2NC(=O)c2ccncc2)c1`, the inhibition at 100 µM in the assay on HT-29 [1] came out at 28.1%; in the assay with SK-OV-3, 18.2%; in the assay with SK-MEL-2, 23.4%; with A549 it was 32.4%; in the assay on DU-145 [4] it was 37%.

In the case of `CCCc1n[nH]c2c(=O)n(NC(=O)c3ccccc3)c(-c3cccc([N+](=O)[O-])c3)nc12`, the inhibition at 100 µM in the assay on HT-29 [1] amounted to 18.7%; in the assay on SK-OV-3 it was 28.8%; with SK-MEL-2 it was 22.9%; in the assay on A549, 33.2%; in the assay with DU-145 [4], 27.8%.

`COc1cccc(-c2nc3c(-c4ccc(Cl)cc4)n[nH]c3c(=O)n2NC(=O)c2ccncc2)c1`: the inhibition at 100 µM was 46% in the assay with HT-29 [1]; 42.5% with SK-OV-3; 39.6% with SK-MEL-2; 46% in the assay on A549; 54.4% with DU-145 [4].

`COc1cccc(-c2nc3c(-c4ccco4)n[nH]c3c(=O)n2NC(=O)c2ccccc2)c1`: the inhibition at 100 µM stood at 49.8% in the assay on HT-29 [1]; 35.2% in the assay on SK-OV-3; 43.2% with SK-MEL-2; 53.8% with A549; 50.5% with DU-145 [4].

As to `COc1cccc(-c2nc3c(-c4ccco4)n[nH]c3c(=O)n2NC(=O)c2cccnc2)c1`, the inhibition at 100 µM with HT-29 [1] is 12.8%; with SK-OV-3, 25%; with SK-MEL-2, 34.1%; in the assay on A549, 14.9%; with DU-145 [4] it was 30.1%.

`CCCc1nc2c(-c3ccc(Cl)cc3)n[nH]c2c(=O)n1NC(=O)Cc1ccccc1`: the inhibition at 100 µM with HT-29 [1] turned out to be 91.4%; in the assay on DU-145 [4], 89.7%. Also, the concentration for 50% growth inhibition (GI50) in the assay with HT-29 [2] was determined as 15.2 µM; in the assay on DU-145 [3], 16 µM.

On to `CC(C)Cc1n[nH]c2c(=O)n(NC(=O)c3ccncc3)c(-c3cccc([N+](=O)[O-])c3)nc12`, for which the inhibition at 100 µM turned out to be 35.8% in the assay on SK-OV-3, 38.7% in the assay on SK-MEL-2 and 55.3% in the assay on DU-145 [4].

Take `COc1cccc(Cc2nc3c(-c4ccc(Cl)cc4)n[nH]c3c(=O)n2NC(=O)c2ccccc2)c1`: the results for the inhibition at 100 µM in the assay on HT-29 [1] and in the assay on DU-145 [4] were 89.3% and 93.2%, respectively. Also, the GI50 is 22.1 µM in the assay with HT-29 [2] and 44.9 µM in the assay on DU-145 [3].

For the molecule `O=C(Nn1c(-c2cccc([N+](=O)[O-])c2)nc2c(-c3cccs3)n[nH]c2c1=O)c1cccnc1`, the inhibition at 100 µM in the assay with HT-29 [1] amounted to 3.9%; with SK-MEL-2, 3.26%; in the assay with A549, 10.2%; with DU-145 [4], 32.8%.

On to `CCCc1nc2c(-c3ccc(Cl)cc3)n[nH]c2c(=O)n1NC(=O)c1ccccc1`, for which the values for the inhibition at 100 µM in the assay with HT-29 [1] and in the assay with DU-145 [4] were 91.1% and 89.4%, respectively. The GI50 was found to be 9.26 µM in the assay with HT-29 [2] and 29.2 µM in the assay on DU-145 [3].

`O=C(Nn1c(-c2cccc([N+](=O)[O-])c2)nc2c(-c3ccco3)n[nH]c2c1=O)c1ccccc1`: the inhibition at 100 µM in the assay on HT-29 [1] was 21.2%; in the assay with SK-OV-3, 17.9%; in the assay with SK-MEL-2, 23%; in the assay on A549 it was 18.7%; in the assay on DU-145 [4] it was 16.1%.

Consider `O=C(Nn1c(-c2cccc([N+](=O)[O-])c2)nc2c(-c3ccc(Cl)cc3)n[nH]c2c1=O)c1ccccc1`, for which the inhibition at 100 µM with HT-29 [1] was 87.8%; in the assay on SK-OV-3, 86.8%; in the assay with SK-MEL-2 it was 89%; in the assay on A549, 88.6%; in the assay on DU-145 [4], 94.2%. For the same molecule, the concentration for 50% growth inhibition (GI50) with HT-29 [2] worked out at 18.4 µM; in the assay on DU-145 [3], 17.1 µM.

Regarding `COc1cccc(-c2nc3c(-c4cccc(Cl)c4)n[nH]c3c(=O)n2NC(=O)c2ccccc2)c1`, the inhibition at 100 µM was 91% with HT-29 [1], 81.9% in the assay with SK-MEL-2 and 93.5% in the assay with DU-145 [4].

On to `O=C(Nn1c(-c2cccc([N+](=O)[O-])c2)nc2c(CCc3ccccc3)n[nH]c2c1=O)c1ccccc1`, for which the inhibition at 100 µM is 89.7% in the assay with HT-29 [1], 92% with SK-MEL-2, 73.9% in the assay on A549 and 92.5% in the assay with DU-145 [4].

With `CCCc1n[nH]c2c(=O)n(NC(=O)c3ccncc3)c(-c3cccc(OC)c3)nc12`, the inhibition at 100 µM in the assay with HT-29 [1] worked out at 0.07%; in the assay on SK-OV-3, 4.04%; with SK-MEL-2 it was 11.4%; in the assay with A549, 11.2%; in the assay on DU-145 [4], 4.04%.

As for `O=C(Nn1c(-c2cccc([N+](=O)[O-])c2)nc2c(-c3cccc(Cl)c3)n[nH]c2c1=O)c1ccccc1`, the figures for the inhibition at 100 µM with HT-29 [1], with SK-MEL-2 and in the assay on DU-145 [4] were 89.8%, 78.2% and 93.8%, respectively.

In the case of `CCCc1n[nH]c2c(=O)n(NC(=O)c3ccncc3)c(-c3cccc([N+](=O)[O-])c3)nc12`, the inhibition at 100 µM was -0.83% in the assay on HT-29 [1]; 15.1% in the assay with SK-OV-3; 14.2% with SK-MEL-2; 9.95% in the assay on A549; 15.1% in the assay with DU-145 [4].

On to `CCCc1n[nH]c2c(=O)n(NC(=O)c3ccccc3)c(-c3cccc(OC)c3)nc12`, for which the inhibition at 100 µM in the assay on HT-29 [1] is 6.27%; in the assay on SK-OV-3, 9.96%; in the assay on SK-MEL-2, 16.7%; in the assay with A549 it was 20.7%; in the assay with DU-145 [4], 23.6%.

With `O=C(Nn1c(-c2cccc([N+](=O)[O-])c2)nc2c(-c3ccco3)n[nH]c2c1=O)c1cccnc1`, the inhibition at 100 µM with HT-29 [1] is 11.7%; in the assay on SK-OV-3, -0.61%; in the assay with SK-MEL-2 it was 19.2%; in the assay on A549, 1.51%; in the assay on DU-145 [4], 1.66%.

In the case of `O=C(Nn1c(CCC2CCCC2)nc2c(-c3ccc(Cl)cc3)n[nH]c2c1=O)c1ccccc1`, the inhibition at 100 µM came to 87.3% with HT-29 [1] and 89.6% in the assay with DU-145 [4]. In addition, the 50% growth inhibitory concentration (GI50) in the assay with HT-29 [2] is 1.8 µM; with DU-145 [3], 10.2 µM.

Consider `O=C(Nn1c(-c2cccc([N+](=O)[O-])c2)nc2c(CCc3ccccc3)n[nH]c2c1=O)c1cccnc1`, for which the inhibition at 100 µM in the assay with HT-29 [1] worked out at 20.1%; in the assay with SK-OV-3, 30.1%; with SK-MEL-2, 28.5%; with A549, 19%; in the assay on DU-145 [4], 22.5%.

Regarding `O=C(Nn1c(-c2cccc([N+](=O)[O-])c2)nc2c(-c3ccc(Cl)cc3)n[nH]c2c1=O)c1cccnc1`, the inhibition at 100 µM with HT-29 [1] stood at 15.1%; in the assay with SK-OV-3 it was 30.2%; with SK-MEL-2 it was 16.3%; in the assay with A549 it was 19.7%; with DU-145 [4] it was 31%.
